From ChEMBL document CHEMBL1132183 (J Med Chem, 1999)

Key:
[1] = biological target: T1, 5-hydroxytryptamine receptor 1A (Homo sapiens) (UniProt P08908); assay: Eudisimic ratio(ER) is the antilog of the difference between the pKb and pD2 values against 5-hydroxytryptamine 1A receptor; assay type: functional
T1 sequence (whole entry): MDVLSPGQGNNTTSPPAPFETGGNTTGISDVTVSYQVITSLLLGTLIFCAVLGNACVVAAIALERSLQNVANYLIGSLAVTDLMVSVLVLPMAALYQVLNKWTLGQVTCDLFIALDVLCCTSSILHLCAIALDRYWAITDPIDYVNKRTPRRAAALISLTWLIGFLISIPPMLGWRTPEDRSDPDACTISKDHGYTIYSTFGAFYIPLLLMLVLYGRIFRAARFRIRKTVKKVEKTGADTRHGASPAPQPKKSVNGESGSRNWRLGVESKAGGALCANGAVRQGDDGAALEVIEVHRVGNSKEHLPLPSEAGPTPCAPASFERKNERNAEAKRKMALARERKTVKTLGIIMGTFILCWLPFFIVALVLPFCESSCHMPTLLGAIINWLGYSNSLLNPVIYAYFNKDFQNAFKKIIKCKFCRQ
In short: (§1)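 Eudismic ratio is the antilog of the difference between the pKb (functional α1 tissue assays) or pD2 (5-HT1A [35S]GTPγS stimulation) of the eutomer and that of its distomer.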

[2] = biological target: T1, 5-hydroxytryptamine receptor 1A (Homo sapiens); assay: Concentration required to obtain 50% maximal stimulation of [35S]GTP gamma-S binding to human cloned 5-HT1A receptors of cell membranes from HeLa cells; assay type: functional
In short: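 [35S]GTPγS binding in membranes of HeLa cells stably expressing human 5-HT1A, in 20 mM HEPES, 3 mM MgSO4, 120 mM NaCl pH 7.4. Preincubation 20 min at 30 °C with 30 μM GDP and drug (0.1 nM–100 μM), then 150–250 pM [35S]GTPγS for 30 min at 30 °C. Stimulation above basal was scaled to the 5-HT maximum (100%). Emax and pD2 came from curve fits; triplicate, 2–3 sessions.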

[3] = biological target: T2, Alpha-1B adrenergic receptor (Rattus norvegicus) (UniProt P15823); assay: Eudisimic ratio(ER) is the antilog of the defference between the pKb and pD2 values against alpha-1B-adrenoceptor subtype; assay type: functional; in short: as §1
T2 sequence (whole entry): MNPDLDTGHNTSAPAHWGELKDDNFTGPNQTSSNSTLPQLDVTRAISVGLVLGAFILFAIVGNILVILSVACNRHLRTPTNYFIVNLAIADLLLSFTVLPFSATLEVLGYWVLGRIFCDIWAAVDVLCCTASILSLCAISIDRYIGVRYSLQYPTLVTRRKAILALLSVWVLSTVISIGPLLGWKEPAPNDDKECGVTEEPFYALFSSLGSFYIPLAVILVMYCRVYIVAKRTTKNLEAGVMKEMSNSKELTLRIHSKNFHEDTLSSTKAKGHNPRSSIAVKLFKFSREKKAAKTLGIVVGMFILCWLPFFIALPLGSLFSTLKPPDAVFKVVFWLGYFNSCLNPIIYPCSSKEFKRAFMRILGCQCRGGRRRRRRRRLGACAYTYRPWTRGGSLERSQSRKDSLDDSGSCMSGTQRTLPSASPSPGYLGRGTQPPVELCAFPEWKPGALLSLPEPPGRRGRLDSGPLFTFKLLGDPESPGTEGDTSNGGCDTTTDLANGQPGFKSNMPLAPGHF

[4] = biological target: T3, Alpha-1A adrenergic receptor (Rattus norvegicus) (UniProt P43140); assay: Antagonist activity against Alpha-1A adrenergic receptor (-)-noradrenaline-induced contraction of rat prostatic vas deferens; assay type: functional, tissue-based
T3 sequence (whole entry): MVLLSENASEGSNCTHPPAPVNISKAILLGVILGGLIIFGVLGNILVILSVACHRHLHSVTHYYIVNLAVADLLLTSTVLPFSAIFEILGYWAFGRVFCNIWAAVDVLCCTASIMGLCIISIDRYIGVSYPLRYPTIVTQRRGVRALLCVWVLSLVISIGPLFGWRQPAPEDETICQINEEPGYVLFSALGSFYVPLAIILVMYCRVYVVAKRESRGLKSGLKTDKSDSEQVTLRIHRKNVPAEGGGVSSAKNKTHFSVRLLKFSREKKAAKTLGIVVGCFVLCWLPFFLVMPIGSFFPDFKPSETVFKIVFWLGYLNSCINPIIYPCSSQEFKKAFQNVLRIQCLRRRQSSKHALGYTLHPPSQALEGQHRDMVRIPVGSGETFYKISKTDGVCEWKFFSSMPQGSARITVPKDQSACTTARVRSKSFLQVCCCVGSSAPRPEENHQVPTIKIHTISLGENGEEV
In short: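 Isolated rat prostatic vas deferens with 0.01 μM desipramine in the bath. Isotonic cumulative (–)-noradrenaline curves were run at 30-min intervals: first discarded, second as control, then antagonist equilibrated 30 min before a new curve. pKb by Arunlakshana–Schild from dose ratios of EC50, at 2–3 antagonist concentrations, each tested four times.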

[5] = biological target: T4, Alpha-1D adrenergic receptor (Rattus norvegicus) (UniProt P23944); assay: Alpha-1D adrenergic receptor subtype blocking activity (antagonism) against (-)-noradrenaline-induced contraction of rat thoracic aorta.; assay type: functional, tissue-based
T4 sequence (whole entry): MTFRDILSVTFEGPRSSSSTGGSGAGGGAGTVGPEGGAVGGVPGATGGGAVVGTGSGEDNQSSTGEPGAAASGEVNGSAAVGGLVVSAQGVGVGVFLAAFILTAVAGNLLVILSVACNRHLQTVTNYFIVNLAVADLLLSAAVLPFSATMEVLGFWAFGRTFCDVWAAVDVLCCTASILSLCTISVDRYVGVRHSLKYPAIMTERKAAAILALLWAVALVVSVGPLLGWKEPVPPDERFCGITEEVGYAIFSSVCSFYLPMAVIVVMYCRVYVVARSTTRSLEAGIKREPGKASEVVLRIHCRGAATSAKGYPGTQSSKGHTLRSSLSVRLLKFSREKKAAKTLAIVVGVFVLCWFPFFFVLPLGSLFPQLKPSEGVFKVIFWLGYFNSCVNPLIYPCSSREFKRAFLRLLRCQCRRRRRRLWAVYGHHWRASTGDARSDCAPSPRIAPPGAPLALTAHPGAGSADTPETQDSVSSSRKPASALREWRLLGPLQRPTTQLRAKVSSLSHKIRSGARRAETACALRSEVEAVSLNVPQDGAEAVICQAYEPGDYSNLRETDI
In short: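 Helicoidal strips of rat thoracic aorta under 1 g tension, bath with 0.01 μM desipramine and 1 μM (±)-propranolol, equilibrated ≥1 h. Cumulative (–)-noradrenaline curves at 30-min intervals: first two discarded, third as control, fourth after 30-min antagonist exposure. pKb by Arunlakshana–Schild from EC50 dose ratios at 2–3 antagonist concentrations, each tested four times.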

[6] = biological target: Serotonin 2 (5-HT2) receptor (Rattus norvegicus, UniProt P30994+P08909+P14842); assay: Displacement of [3H]ketanserin from rat brain 5-hydroxytryptamine 2 receptor
In short: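 Rat cerebral cortex membranes (male Sprague–Dawley) in Tris-HCl pH 7.4 with 10 μM pargiline and 0.1% ascorbic acid were incubated 20 min at 37 °C with 0.7–1.3 nM [3H]ketanserin (5-HT2A). Nonspecific binding was defined by 2 μM ketanserin. Bound label was counted after filtration, and Ki was derived by Cheng–Prusoff.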

Compound | ER [1] | pD2 [2] | ER [3] | pKb [4] | pKb [5] | Log Ki [6]
O[C@H]1[C@@H](NC[C@H]2COc3ccccc3O2)CC[C@@H]1Oc1ccccc1 | 27 | 7.3 | 11 | 5.65 | 6.92 | < -6
O[C@H]1[C@@H](NC[C@@H]2COc3ccccc3O2)CC[C@@H]1Oc1ccccc1 |  | 7.96 |  | < 5 | 6.65 | 
O[C@@H]1[C@H](NC[C@H]2COc3ccccc3O2)CC[C@H]1Oc1ccccc1 |  | 5.87 | 49 | 6.55 | 8.17 | < -6
O[C@@H]1[C@H](NC[C@@H]2COc3ccccc3O2)CC[C@H]1Oc1ccccc1 |  | 5.87 |  | 6.1 | 7.78 | 
